Active and inactive are the calls of the source. The rule behind the calls is not given here.
Key:
[1] = molecular target: T1, Lysosomal Pro-X carboxypeptidase (Mus musculus, UniProt Q7TMR0); assay: Inhibition of recombinant mouse PrCP using Mca-Ala-Pro-Lys(Dnp)-OH as substrate measured for 30 mins by continuous fluorometric assay
T1 sequence (Q7TMR0 whole entry): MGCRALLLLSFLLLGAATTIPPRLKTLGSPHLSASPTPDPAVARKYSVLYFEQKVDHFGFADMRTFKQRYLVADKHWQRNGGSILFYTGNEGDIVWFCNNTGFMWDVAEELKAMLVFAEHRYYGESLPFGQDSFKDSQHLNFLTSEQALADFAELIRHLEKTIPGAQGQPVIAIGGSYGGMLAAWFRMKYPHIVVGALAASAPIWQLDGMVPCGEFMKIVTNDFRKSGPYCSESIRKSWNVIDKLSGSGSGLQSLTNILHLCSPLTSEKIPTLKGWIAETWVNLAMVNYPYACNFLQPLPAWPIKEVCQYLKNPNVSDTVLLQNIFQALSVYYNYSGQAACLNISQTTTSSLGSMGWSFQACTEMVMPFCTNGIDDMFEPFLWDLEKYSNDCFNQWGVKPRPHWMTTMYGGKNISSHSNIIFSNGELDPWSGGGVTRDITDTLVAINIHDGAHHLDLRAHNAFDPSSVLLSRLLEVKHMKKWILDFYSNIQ

[2] = molecular target: T1, Lysosomal Pro-X carboxypeptidase; assay: Inhibition of PrCP-mediated conversion of Ang3 to Ang(2-7) in mouse plasma
Summary of the method: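 Whole mouse plasma was pretreated with protease inhibitors to block non-PrCP conversion of angiotensin III. Inhibitor was then added, and the rate of conversion of AngIII to Ang(2–7) was compared with a vehicle-treated control.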

[3] = Half life in mouse at 1 mg/kg, iv and 2 mg/kg, po by LC-MS/MS analysis; type: ADME, organism-based; conditions: in vivo
Summary of the method: (§1)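 Mice received 1 mg/kg IV (n = 2) or 2 mg/kg PO (n = 3). The formulation was 1 mg/mL in ethanol–PEG–water (20:40:40). Blood was deproteinized with acetonitrile and drug levels were measured by LC/MS/MS. Outputs were clearance, Vd, half-life, %F and dose-normalized oral AUC.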

[4] = Volume of distribution in mouse at 1 mg/kg, iv and 2 mg/kg, po by LC-MS/MS analysis; type: ADME, organism-based; conditions: in vivo
Summary of the method: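 Mouse PK with the compound formulated at 1 mg/mL in ethanol–PEG–water (20:40:40). Given IV at 1 mg/kg (n = 2) and PO at 2 mg/kg (n = 3). Blood concentrations were measured by LC/MS/MS after protein precipitation with acetonitrile. Volume of distribution is reported in L/kg.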

[5] = Clearance in mouse at 1 mg/kg, iv and 2 mg/kg, po by LC-MS/MS analysis; type: ADME, organism-based; conditions: in vivo; summary of the method: as §1
Mus musculus [6] = assay: Induction of weight loss in PrCP knock-out mouse at 30 mg/kg, sc administered for 7 days; type: functional, organism-based; set-up: dose 30 mg/kg
Summary of the method: (§2)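 Wild-type and PrCP knockout mice (n = 8 per group) received continuous subcutaneous infusion by pump for 7 days at 10 or 30 mg/kg. The vehicle was DMSO–1,2-propanediol (1:1 v/v). Body weight and food intake were recorded daily and compared with a vehicle group. Injection-site adverse events were noted, and terminal plasma drug concentration was measured.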

Mus musculus [7] = assay: Inhibition of wild type PrCP in mouse plasma at 30 mg/kg, sc administered for 7 days by fluorescence analysis; type: functional; conditions: 168 h, route subcutaneous
Mus musculus [8] = assay: Inhibition of wild type PrCP in mouse plasma at 10 mg/kg, sc administered for 7 days by fluorescence analysis; type: functional; conditions: 168 h, route subcutaneous
Mus musculus [9] = assay: Induction of weight loss in wild type PrCP expressing mouse at 30 mg/kg, sc administered for 7 days; type: functional, organism-based; set-up: dose 30 mg/kg; summary of the method: as §2
Mus musculus [10] = assay: Induction of weight loss in wild type PrCP expressing mouse at 10 mg/kg, sc administered for 7 days; type: functional, organism-based; set-up: dose 10 mg/kg; summary of the method: as §2
Mus musculus [11] = assay: Induction of weight loss in PrCP knock-out mouse at 10 mg/kg, sc administered for 7 days; type: functional, organism-based; set-up: dose 10 mg/kg; summary of the method: as §2
Mus musculus [12] = species: Mus musculus; conditions: 10 mg/kg
Mus musculus [13] = assay: Terminal plasma PrCP inhibition in eDIO mouse model at 10 mg/kg, sc administered for 7 days; type: functional; conditions: 168 h, route subcutaneous

## O=C(CCN1CCC(c2ccccc2)CC1)NC(c1ccc(Cl)cc1)C(F)(F)F (configuration not stated)
[1]
  IC50: 0.014 µM

## O=C(CCN1CCC(c2ccccc2)CC1)NC(c1ccncc1)c1ccc(Cl)cc1 (racemic)
[1]
  IC50: 0.0021 µM

## O=C(CCN1CCC(c2ccccc2)CC1)NC(c1ccc(Cl)cc1)c1ccc(Cl)cc1
[1]
  IC50: 0.004 µM
[2]
  IC50: 0.058 µM

## O=C(CCN1CCC(c2nc(-c3ccccn3)no2)CC1)N1CCC[C@H]1c1nc2cc(Cl)c(Cl)cc2[nH]1
[1]
  IC50: 0.004 µM

## O=C(CCN1CCC(c2ccccc2)CC1)NC(c1ccc(Cl)cc1)C(F)F (configuration not stated)
[1]
  IC50: 0.017 µM
[2]
  IC50: 0.017 µM

## C[C@@H](c1ccc(-c2ccccc2)cc1)[C@H](NC(=O)C(C)(C)N)C(=O)NC(c1ccncc1)c1ccc(Cl)cc1 (mixture of isomers)
[3]
  half-life: 3.6 h
[4]
  Vd: 21 L/kg
[5]
  clearance: 85 mL/min/kg
[1]
  IC50: 0.0004 µM
[2]
  IC50: 0.006 µM

## CC(C)[C@H](NC(=O)CCN1CCC(c2ccccc2)CC1)c1ccc(Cl)cc1
Mus musculus [6]
  Activity: Active
Mus musculus [7]
  inhibition in vivo at 30 mg/kg: 85%
Mus musculus [8]
  inhibition in vivo at 10 mg/kg: 87%
Mus musculus [9]
  Activity: Active
Mus musculus [10]
  Activity: inactive
[1]
  IC50: 0.0052 µM
Mus musculus [11]
  Activity: inactive
Mus musculus [12]
  inhibition: inactive
Mus musculus [13]
  inhibition in vivo at 10 mg/kg: 65%
[2]
  IC50: 0.0126 µM

## O=C(CCN1CCC(c2ccccc2)CC1)N1CCC[C@H]1c1nc2cc(Cl)c(Cl)cc2[nH]1
[2]
  IC50: > 10 µM

## C[C@@H](c1ccc(-c2ccccc2)cc1)[C@H](N)C(=O)NC(c1ccncc1)c1ccc(Cl)cc1 (mixture of isomers)
[1]
  IC50: 0.0014 µM
[2]
  IC50: 0.108 µM

## O=C(CCN1CCC(c2nc(-c3ccccn3)no2)CC1)NC(c1ccncc1)c1ccc(F)cc1 (racemic)
[2]
  IC50: 0.015 µM

## C[C@H](NC(=O)CCN1CCC(c2nc(-c3ccccn3)no2)CC1)c1ccc(F)cc1
[2]
  IC50: 0.348 µM
